Values after ≈ are worked out from the molar mass of the structure shown.
What was measured:
Enterococcus faecalis [1] = test: Minimal inhibitory concentration against vancomycin resistant Enterococcus faecalis was determined; Range = 25-50 uM; assay type: functional
Summary of the method: (§1)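 Broth microdilution per NCCLS M7-A3 in Mueller–Hinton broth, aerobic. Agents tested as 2-fold serial dilutions, with a final inoculum of 1–5 × 10^5 CFU/mL. Plates incubated 18–22 h at 35 °C in ambient air. MIC read as the endpoint.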

Streptococcus pneumoniae [2] = test: Minimum inhibitory concentration against cell wall biosynthesis of penicillin resistant Streptococcus pneumoniae GC 1894 (PRSP); assay type: functional
Summary of the method: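 Broth microdilution per NCCLS M7-A3, using Mueller–Hinton broth supplemented with 5% sheep blood. Agents tested as 2-fold serial dilutions, with a final inoculum of 1–5 × 10^5 CFU/mL.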

[3] = molecular target: T1, UDP-N-acetylenolpyruvoylglucosamine reductase (Staphylococcus aureus, UniProt P61431); test: Inhibitory concentration against MurB enzyme in Staphylococcus aureus
T1 sequence (P61431 whole entry): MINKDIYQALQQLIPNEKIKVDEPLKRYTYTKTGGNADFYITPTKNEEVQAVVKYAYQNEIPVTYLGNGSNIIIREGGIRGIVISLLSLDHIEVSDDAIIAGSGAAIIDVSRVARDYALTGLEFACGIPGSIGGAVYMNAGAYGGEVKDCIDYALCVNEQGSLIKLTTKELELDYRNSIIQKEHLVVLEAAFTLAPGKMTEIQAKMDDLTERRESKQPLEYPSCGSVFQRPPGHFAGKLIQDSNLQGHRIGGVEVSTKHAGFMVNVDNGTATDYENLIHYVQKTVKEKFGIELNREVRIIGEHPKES
Summary of the method: (§2)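 Enzyme (20 nM) preincubated 20 min with inhibitor, then substrates added to final 50 µM EP-UNAG and 100 µM NADPH. Activity followed spectrophotometrically. At least six inhibitor concentrations between 1.5 and 50 µM per compound. IC50 from sigmoid Hill curve fit (0–100).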

Enterococcus faecalis [4] = test: Minimal inhibitory concentration against vancomycin susceptible Enterococcus faecalis was determined; Range = 25-50 uM; assay type: functional; summary of the method: as §1
[5] = molecular target: T2, UDP-N-acetylenolpyruvoylglucosamine reductase (Escherichia coli K-12, UniProt P08373); test: Inhibitory concentration against MurB enzyme in Escherichia coli; summary of the method: as §2
T2 sequence (P08373 whole entry): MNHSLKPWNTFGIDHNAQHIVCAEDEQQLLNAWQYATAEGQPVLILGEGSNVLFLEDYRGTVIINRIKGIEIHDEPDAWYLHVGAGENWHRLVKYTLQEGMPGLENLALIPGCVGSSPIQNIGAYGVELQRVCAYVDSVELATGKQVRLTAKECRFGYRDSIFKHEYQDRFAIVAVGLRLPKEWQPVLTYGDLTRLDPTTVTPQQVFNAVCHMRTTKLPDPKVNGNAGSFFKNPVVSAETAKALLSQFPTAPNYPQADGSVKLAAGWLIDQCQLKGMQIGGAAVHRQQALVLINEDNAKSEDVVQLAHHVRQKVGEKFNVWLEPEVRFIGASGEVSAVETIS

Staphylococcus aureus [6] = test: Minimal inhibitory concentration against methicillin susceptible Staphylococcus aureus was determined; Range = 25-50 uM; assay type: functional; summary of the method: as §1
Streptococcus pneumoniae [7] = test: Minimum inhibitory concentration against cell wall biosynthesis of penicillin resistant Streptococcus pneumoniae GC 1894 (PRSP) in the presence of 4% bovine serum albumin; assay type: functional
Staphylococcus aureus [8] = test: Minimum inhibitory concentration against cell wall biosynthesis of methicillin susceptible Staphylococcus aureus GC 4543; assay type: functional; summary of the method: as §1
Staphylococcus aureus [9] = test: Minimum inhibitory concentration against cell wall biosynthesis of methicillin resistant Staphylococcus aureus GC 1131; assay type: functional; summary of the method: as §1
[10] = molecular target: UDP-N-acetylglucosamine 1-carboxyvinyltransferase (Escherichia coli K-12, UniProt P0A749); test: Inhibitory concentration against MurA enzyme in Escherichia coli
UDP-N-acetylglucosamine 1-carboxyvinyltransferase, sequence (P0A749 whole entry): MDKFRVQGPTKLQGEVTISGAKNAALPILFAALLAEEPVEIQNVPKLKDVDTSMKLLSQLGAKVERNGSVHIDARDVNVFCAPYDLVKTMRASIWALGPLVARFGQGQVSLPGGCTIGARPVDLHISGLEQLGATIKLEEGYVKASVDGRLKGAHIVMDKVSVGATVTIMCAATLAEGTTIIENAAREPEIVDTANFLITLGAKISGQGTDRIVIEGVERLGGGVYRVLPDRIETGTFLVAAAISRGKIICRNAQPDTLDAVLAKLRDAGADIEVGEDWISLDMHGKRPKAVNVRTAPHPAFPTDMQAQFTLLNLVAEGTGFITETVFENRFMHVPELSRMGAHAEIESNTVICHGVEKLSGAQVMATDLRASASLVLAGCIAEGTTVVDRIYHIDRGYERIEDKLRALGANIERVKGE
Summary of the method: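 Enzyme preincubated with inhibitor 10 min at 37 °C before substrates were added. Reaction ran 30 min at 37 °C and was stopped with malachite green reagent (0.03% malachite green, 1.4% ammonium molybdate, 1.3 N HCl) for phosphate read-out.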

Enterococcus faecalis [11] = test: Minimum inhibitory concentration against cell wall biosynthesis of vancomycin resistant Enterococcus faecalis GC 2242 (VRE); assay type: functional; summary of the method: as §1
Staphylococcus aureus [12] = test: Minimal inhibitory concentration against methicillin resistant Staphylococcus aureus was determined; Range = 25-50 uM; assay type: functional; summary of the method: as §1
Enterococcus faecalis [13] = test: Minimum inhibitory concentration against cell wall biosynthesis of vancomycin susceptible (ATCC) Enterococcus faecalis GC 4555; assay type: functional
Summary of the method: (§3)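 Broth microdilution per NCCLS M7-A3. Mueller–Hinton broth for staphylococci and enterococci, 2-fold serial dilutions of agent. Final inoculum 1–5 × 10^5 CFU/mL.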

[14] = Minimum inhibitory concentration against cell wall biosynthesis of methicillin-susceptible Coagulase negative staphylococcus GC 646 (MSCNS); assay type: functional; summary of the method: as §3
Escherichia coli [15] = test: Minimum inhibitory concentration against cell wall biosynthesis of Escherichia coli GC 4560; assay type: functional
Escherichia coli [16] = test: Minimum inhibitory concentration against cell wall biosynthesis of Escherichia coli GC 4559; assay type: functional; summary of the method: as §3
Escherichia coli [17] = test: Minimal inhibitory concentration against Escherichia coli GC 4560 was determined; assay type: functional; summary of the method: as §3

MIC (Escherichia coli [17]) [µM] | Compound | MIC (Enterococcus faecalis [1]) [µM] | MIC (Streptococcus pneumoniae [2]) [µM] | IC50 [3] [µM] | MIC (Enterococcus faecalis [4]) [µM] | IC50 [5] [µM] | MIC (Staphylococcus aureus [6]) [µM] | MIC (Streptococcus pneumoniae [7]) [µM] | MIC (Staphylococcus aureus [8]) [µM] | MIC (Staphylococcus aureus [9]) [µM] | IC50 [10] [µM] | MIC (Enterococcus faecalis [11]) [µM] | MIC (Staphylococcus aureus [12]) [µM] | MIC (Enterococcus faecalis [13]) [µM] | MIC [14] [µM] | MIC (Escherichia coli [15]) [µM] | MIC (Escherichia coli [16]) [µM]
 | O=C1C(CCCCCCc2ccccc2)C(=O)N(c2ccc(Cl)cc2)N1c1ccc(Cl)cc1 | 50 (≈ 24.1 µg/mL) | 6.25 (≈ 3.01 µg/mL) | 12 | 50 (≈ 24.1 µg/mL) | 8.9 | 50 (≈ 24.1 µg/mL) | > 200 | 25 (≈ 12 µg/mL) | 25 (≈ 12 µg/mL) | 34.9 | 50 (≈ 24.1 µg/mL) | 50 (≈ 24.1 µg/mL) | 50 (≈ 24.1 µg/mL) | 100 (≈ 48.1 µg/mL) | 200 (≈ 96.3 µg/mL) | > 200
25 (≈ 12.8 µg/mL) | N#Cc1ccccc1-c1ccc(CC2C(=O)N(c3ccc(Cl)cc3)N(c3ccc(Cl)cc3)C2=O)cc1 |  |  | 12 |  | 11 |  |  | 6.25 (≈ 3.2 µg/mL) |  | > 50 |  |  | 25 (≈ 12.8 µg/mL) | 6.25 (≈ 3.2 µg/mL) | 25 (≈ 12.8 µg/mL) | > 200
 | O=C1C(CCCCc2ccccc2)C(=O)N(c2ccc(Cl)cc2)N1c1ccc(Cl)cc1 |  | 25 (≈ 11.3 µg/mL) | 6.8 |  | 5.6 |  | > 200 | 200 (≈ 90.7 µg/mL) | 200 (≈ 90.7 µg/mL) | 23.8 | 100 (≈ 45.3 µg/mL) |  | 200 (≈ 90.7 µg/mL) | 200 (≈ 90.7 µg/mL) | > 200 | > 200
 | O=C1C(CCCCCc2ccccc2)C(=O)N(c2ccc(Cl)cc2)N1c1ccc(Cl)cc1 |  | 25 (≈ 11.7 µg/mL) | 32 |  | 10 |  | > 200 | 100 (≈ 46.7 µg/mL) | 200 (≈ 93.5 µg/mL) | 42.3 | 200 (≈ 93.5 µg/mL) |  | 100 (≈ 46.7 µg/mL) | > 200 | > 200 | > 200
 | O=C1C(Cc2ccc(Cl)cc2Cl)C(=O)N(c2ccc(Cl)cc2)N1c1ccc(Cl)cc1 |  | 12.5 (≈ 6 µg/mL) | 29 |  | 11 |  | > 200 | 50 (≈ 24 µg/mL) | 50 (≈ 24 µg/mL) | > 50 | 50 (≈ 24 µg/mL) |  | 100 (≈ 48 µg/mL) | 50 (≈ 24 µg/mL) | 100 (≈ 48 µg/mL) | > 200
 | O=C(CCC1C(=O)N(c2ccc(Cl)cc2)N(c2ccc(Cl)cc2)C1=O)c1ccc(F)cc1 |  | 50 (≈ 23.6 µg/mL) | 18 |  | 13 |  | > 200 | 100 (≈ 47.1 µg/mL) | 100 (≈ 47.1 µg/mL) | 46.9 | 100 (≈ 47.1 µg/mL) |  | 100 (≈ 47.1 µg/mL) | 200 (≈ 94.3 µg/mL) | 200 (≈ 94.3 µg/mL) | > 200

Reference: ChEMBL document CHEMBL1145247, “4-Alkyl and 4,4'-dialkyl 1,2-bis(4-chlorophenyl)pyrazolidine-3,5-dione derivatives as new inhibitors of bacterial cell wall biosynthesis” (Bioorg Med Chem Lett, 2005)
